Screening data (PubChem)
TRPC4 block = inhibitors of mouse TRPC4 channel | Q9QUQ5 | HEK293 TRPC4beta/mu-opioid, DAMGO-evoked Fluo4 calcium flux; hits give low values | B-score at 10 µM | actives 0.39% (n = 300,000);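 active means B-score over 3 SD under the library average, no early fluorescence shift, positive overall ratio signal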
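Assay system: HEK293 cells with stable TRPC4beta plus mu-opioid receptor expression; Probe or stimulus: DAMGO in two steps, submaximal then maximal; Dosing: single-point compound dosing; Measured by: Fluo4 calcium-dye fluorescence, kinetic read; Read-out basis: B score from integrated Fluo4 fluorescence ratio.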
TRPC6 activator = activates the mouse TRPC6 cation channel | Q61143 | HEK293-TRPC6 membrane potential dye fluorescence; hits give high values | B-score at 10 µM | actives 0.13% (n = 310,000);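 active means B-score of the integrated fluorescence ratio above library mean plus 3 SD, and starting fluorescence ratio within library mean plus 5 SD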;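 further: higher score means more depolarization so channel activation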
Target sequence (Q61143 whole entry, looked up): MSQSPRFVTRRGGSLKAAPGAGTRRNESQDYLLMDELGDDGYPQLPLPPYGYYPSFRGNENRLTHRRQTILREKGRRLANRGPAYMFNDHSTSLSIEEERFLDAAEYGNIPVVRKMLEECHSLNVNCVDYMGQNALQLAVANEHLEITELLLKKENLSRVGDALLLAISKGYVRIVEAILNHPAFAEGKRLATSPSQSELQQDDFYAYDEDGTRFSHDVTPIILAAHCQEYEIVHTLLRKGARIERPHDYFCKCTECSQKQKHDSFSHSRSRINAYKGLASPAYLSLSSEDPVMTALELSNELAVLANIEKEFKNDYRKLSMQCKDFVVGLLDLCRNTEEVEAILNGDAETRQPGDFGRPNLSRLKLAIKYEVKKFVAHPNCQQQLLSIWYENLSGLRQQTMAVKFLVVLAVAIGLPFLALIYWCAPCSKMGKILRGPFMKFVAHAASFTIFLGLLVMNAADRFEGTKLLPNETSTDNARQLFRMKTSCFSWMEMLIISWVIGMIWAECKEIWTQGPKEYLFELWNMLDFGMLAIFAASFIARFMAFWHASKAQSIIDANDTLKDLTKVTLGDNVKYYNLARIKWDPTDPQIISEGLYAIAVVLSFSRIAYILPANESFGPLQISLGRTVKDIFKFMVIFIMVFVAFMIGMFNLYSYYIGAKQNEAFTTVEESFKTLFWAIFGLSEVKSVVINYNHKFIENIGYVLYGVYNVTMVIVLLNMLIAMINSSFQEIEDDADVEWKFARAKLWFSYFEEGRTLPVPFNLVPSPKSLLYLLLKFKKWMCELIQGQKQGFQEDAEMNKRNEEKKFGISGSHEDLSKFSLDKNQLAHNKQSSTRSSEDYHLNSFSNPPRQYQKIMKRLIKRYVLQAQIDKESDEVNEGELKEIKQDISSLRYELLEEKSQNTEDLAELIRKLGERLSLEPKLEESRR
Kir21 block = Kir2.1 (mouse) channel inhibition. HEK293-Kir2.1, FluxOR thallium flux fluorescence; hits give low values. B-score at 10 µM. actives 0.85% (n = 310,000);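 active means fluorescence ratio B-score at or below minus 3 SD of library scores, with starting-brightness B-score within 2 SD, cut at about -4.2 in these data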;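 further: channel flux triggered by added potassium and thallium sulfate stimulus; B-score of peak minus minimum fluorescence over baseline after thallium stimulus; more negative B-score means stronger Kir2.1 block with less thallium influx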
TRPC4 potent = TRPC4 (mouse) allosteric potentiation. actives 0.42% (n = 310,000). B-score at 10 µM. AID 2227. HEK293 TRPC4beta/mu-opioid, DAMGO EC20, Fluo-4 Ca2+ flux; hits give high values;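 active means B-score of calcium response area above 5 SD of library B-scores, with initial fluorescence ratio within 5 SD of library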
TRPC6 inhibitor = inhibitors of mouse TRPC6 channel; Q61143; HEK293-TRPC6, membrane potential dye, ACh-evoked depolarization; hits give low values; B-score at 10 µM; actives 1.1% (n = 310,000); AID 2553;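 active means B-score under library mean minus 3 SD, initial fluorescence not abnormally high, positive integrated signal ratio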;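 further: B-score derived from integrated fluorescence ratio over the kinetic read; more negative B-score means stronger inhibition of depolarization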
TRPC4 agonist = TRPC4 (mouse) channel activation; HEK293 TRPC4beta/mu-opioid, Fluo4 calcium fluorescence; hits give high values; B-score at 10 µM; Q9QUQ5; AID 2237; actives 0.49% (n = 310,000);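 active means B-score above 5 SD of library B-scores, and initial fluorescence ratio not above library mean plus 5 SD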;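 further: positive B-score marks a calcium rise read as TRPC4 activation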
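System – HEK293 cells stably co-expressing mouse TRPC4beta and mu-opioid receptor · Signal – Fluo4 calcium-sensitive dye fluorescence, kinetic, 1 Hz baseline · Benchmarks – buffer (low) and maximal DAMGO (high) · Read-out – B score of integrated fluorescence ratio per well · Incubation – dye loading 45 min room temperature, 110 s kinetic read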
Numbers stand for hits; i = inactive; nt = no result shown. Sampled rows, rich in hits. Any-hit rate of the full collection: about 3%.

SMILES | TRPC4 block | TRPC6 activator | Kir21 block | TRPC4 potent | TRPC6 inhibitor | TRPC4 agonist
CCOC(=O)c1c(-c2ccccc2)oc2ccc(OCC(O)CN(C)C)cc12 (stereo unspecified) | i | i | -7.8 | i | i | i
CCOc1ccc(C(=O)N(Cc2ccccc2)c2cccc(C)c2)cc1OC | i | i | i | i | i | i
CC(C)OC(=O)C(CC(=O)O)NCc1ccccc1 (stereo unspecified) | i | i | i | i | i | i
Cc1occc1C(=O)Nc1nnc(C(F)(F)F)s1 | i | i | i | i | i | i
O=c1cc(-c2ccccc2Cl)oc2c(NS(=O)(=O)c3cc(Cl)cc(Cl)c3O)ccc(O)c12 | nt | i | i | i | i | 120
COc1ccc(/C=C2/Sc3ccc(C(=O)NCCN4CCCCCC4)cc3NC2=O)cc1 | i | i | i | i | i | i
Cc1ccc(-n2c(SCC(N)=O)nnc2-c2cccnc2)c(C)c1 | i | i | i | i | i | i
S=C(NCc1ccccc1)N1CCN(C2CCCCC2)CC1 | i | i | i | i | i | 76
N#Cc1ccccc1COc1cccc2c1CCCC2O (stereo unspecified) | i | i | i | i | i | i
Cc1cc(C)cc(NC(=S)NCC2CCN(C(C)c3ccccc3)C2)c1 (stereo unspecified) | i | i | -4.9 | i | i | i
CN(C)C(CNC(=O)c1ccc2c(c1)S(=O)(=O)c1ccccc1C2=O)c1ccco1 (stereo unspecified) | -8 | i | i | i | i | 120
Cc1ccc(C)c2nc(Cl)c(C3NC(=O)c4ccccc4N3)cc12 (stereo unspecified) | i | i | i | 15 | i | i
Cc1ccc2cc(C)c(SCC(=O)NCC3CCCO3)nc2c1 (stereo unspecified) | i | i | -4.3 | i | i | i
CC(C)CN(C(=O)CC1CCCC1)c1c(N)n(Cc2ccccc2)c(=O)[nH]c1=O | i | i | i | i | i | i
COc1cc(/C=C2\C(=N)N3N=C(S(C)(=O)=O)SC3=NC2=O)ccc1OC(=O)c1cccs1 | -7 | i | i | i | i | i
S=C(NCc1ccc(Cl)cc1)NCc1ccccn1 | i | i | i | i | i | i
CCN(CC)CCCNC(=O)c1cc2nc(-c3ccccc3)cc(C(F)(F)F)n2n1 | i | i | i | 11 | i | i
CNCCCOc1ccc(C(C)(C)c2ccccc2)cc1 | i | i | i | i | i | i
OCCN1CCN(Cc2cc(Br)cc(Br)c2O)CC1 | i | i | i | i | i | 176
Clc1ccc(Nc2ccc(NCc3ccccc3)nn2)cc1 | i | i | -5.46 | i | i | i
Cc1ccc(OCCNCc2ccccc2)c(C)c1 | i | i | -4.6 | i | i | i
Cc1cc(C)n(S(=O)(=O)c2ccc(C(C)(C)C)cc2)n1 | i | i | i | i | -6.56 | i
Cc1cc(S(=O)(=O)N2CCN=C2c2ccccc2)c(C)cc1Cl | i | i | i | i | i | i
Cc1cc(Cl)cc(C)c1OCCn1ccnc1 | i | i | i | i | i | i
CC(=O)/C(C#N)=C1\NC(=O)C(Cc2ccccc2C)S1 (stereo unspecified) | i | i | i | i | i | i
SMILES | TRPC4 block | TRPC6 activator | Kir21 block | TRPC4 potent | TRPC6 inhibitor | TRPC4 agonist
Nc1nc2ccccc2n1CCOc1ccc(Br)cc1 | i | i | -10.9 | i | i | i
COc1c(CC=C(C)C)cc(C2CC(=O)c3c(O)cc(O)cc3O2)cc1CC=C(C)C (stereo unspecified) | i | i | i | i | i | i
CCOc1ccc(S(=O)(=O)NCCC(=O)Nc2cccc(C(=O)OC)c2)cc1 | i | i | i | i | i | i
COc1ccc(CCNC(=O)COC(=O)C23CC4CC(CC(C4)C2)C3)cc1 | i | i | -7.3 | i | i | i
COc1cc(/C(C)=C/c2ccccc2)c2c(c1)oc1ccccc12 | nt | i | i | i | i | i
NCCc1c(-c2ccccc2)n(-c2ccccc2)c2ccccc12 | i | i | -15 | i | i | i
Cc1cccc(OCCCCNCc2ccccc2)c1 | i | i | i | i | i | i
COc1ccc(NC(=O)CS(=O)(=O)c2cn(CC(=O)N3CCCC3)c3ccccc23)c(OC)c1 | i | i | i | i | i | i
O=C(OC1CCOC1=O)c1cc(-c2cccs2)nc2ccccc12 (stereo unspecified) | i | i | i | i | i | i
NC(N)=N/N=C/c1ccc(OS(=O)(=O)c2ccccc2)cc1 | i | i | -10.1 | i | i | i
Cc1c(C)n(Cc2ccccc2)c2ccc(C(=O)NCCCN3CCOCC3)cc12 | i | i | i | i | i | i
CCn1c(SCC(=O)Nc2cccc(C)c2)nc2ccccc2c1=O | i | i | i | i | i | i
NC(=O)c1ccc(NC(=O)COC(=O)C2(c3cccc(F)c3)CCCC2)cc1 | i | i | i | i | i | i
C=CCn1c(COc2ccc(Cl)cc2)nnc1SCc1ccc(C#N)cc1 | i | i | i | i | i | i
O=C(CC(=O)c1ccccc1O)c1cccc(F)c1 | i | i | i | i | i | i
COc1cccc(CNCCc2c[nH]c3ccccc23)c1OCc1ccc(F)cc1 | i | i | -12 | i | i | i
CCOC(=O)c1[nH]c(C)c(CC(C)C)c1C | i | i | i | i | i | i
CCC(=O)NC(C)C(c1cccs1)N1CCN(c2ccccc2)CC1 (stereo unspecified) | i | i | i | i | i | 119
CCCC(O)(c1ccc(Cl)cc1)C(CN1CCOCC1)c1ccccc1 (stereo unspecified) | -5 | i | i | i | i | i
COc1ccccc1CNC(=O)CN(C)Cc1ccc(SC)cc1 | i | i | -5.4 | i | i | i
CCOC(=O)c1c(-c2ccccc2)oc2ccc(O)c(CN3CCCC3)c12 | i | i | -12 | i | i | i
CC(=O)Nc1ccc(NC(=O)CCCn2cnc3ccccc3c2=O)cc1 | i | i | i | i | i | i
CNC[C@H](Cc1ccccc1)NC[C@@H](Cc1cccc2ccccc12)NCCc1ccc(C)cc1 | i | i | -10 | i | i | 173
Cc1ccc(C)c(CN2CCC(CNC(=O)CCc3nnc4ccc(N5CCCCC5)nn34)CC2)c1 | i | i | i | i | i | 126
